Reference: ChEMBL document CHEMBL3232944 (Bioorg Med Chem Lett, 2014)

Assays:
[1] = target: T1, Prostaglandin G/H synthase 1 (Ovis aries, UniProt P05979); assay: Inhibition of ovine COX-1 assessed as decrease in PGH2 production using arachidonic acid as substrate treated with enzyme for 10 mins prior to substrate challenge for 2 mins by enzyme immunoassay
T1 sequence (P05979 whole entry): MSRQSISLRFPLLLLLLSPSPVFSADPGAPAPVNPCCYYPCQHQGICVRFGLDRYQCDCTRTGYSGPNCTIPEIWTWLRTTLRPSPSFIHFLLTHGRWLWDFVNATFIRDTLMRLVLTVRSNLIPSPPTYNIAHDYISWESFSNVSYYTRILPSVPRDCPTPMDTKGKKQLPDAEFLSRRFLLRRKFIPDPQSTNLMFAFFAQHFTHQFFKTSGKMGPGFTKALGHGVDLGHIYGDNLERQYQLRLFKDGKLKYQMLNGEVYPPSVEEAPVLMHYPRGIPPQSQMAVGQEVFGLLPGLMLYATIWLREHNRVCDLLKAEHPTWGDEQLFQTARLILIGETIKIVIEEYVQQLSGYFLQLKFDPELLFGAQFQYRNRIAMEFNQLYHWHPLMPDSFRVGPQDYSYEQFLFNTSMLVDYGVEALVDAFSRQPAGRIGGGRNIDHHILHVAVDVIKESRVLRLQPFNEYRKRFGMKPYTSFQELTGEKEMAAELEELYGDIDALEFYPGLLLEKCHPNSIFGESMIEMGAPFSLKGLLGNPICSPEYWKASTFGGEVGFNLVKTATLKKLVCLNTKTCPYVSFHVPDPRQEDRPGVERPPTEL
Method in brief: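 Ovine COX-1 was mixed with test compound at various concentrations plus heme and held 10 min at 37 °C. Arachidonic acid was then added and the reaction ran another 2 min at 37 °C. PGH₂ was reduced with SnCl₂, and the resulting PGF₂α was quantified by EIA using a broadly specific prostaglandin antibody. Boiled (3 min) enzyme served as background and compound-free samples as control. IC50 taken from at least three experiments.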

RAW264.7 = assay: Cytotoxicity against mouse RAW264.7 cells assessed as cell viability at >10 uM after 24 hrs by MTT assay in presence of LPS; format: cell-based; settings: raw264.7, 24 h
Method in brief: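 RAW 264.7 cells plated at 10⁵ cells/well, exposed to various concentrations of compound in the presence of LPS for 24 h. Viability read by colorimetric MTT assay. At least three independent experiments.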

IC50 [1] [µM]	Compound	Activity (RAW264.7)
> 1	Cc1ccc(C2=C(c3ccc(S(N)(=O)=O)cc3)C(=O)N(C)C2=O)cc1	Non-toxic
> 100	Cc1ccc(C2=C(c3ccc(S(N)(=O)=O)cc3)C(=O)NC2=O)cc1	Non-toxic
127	NS(=O)(=O)c1ccc(C2=C(c3ccccc3)C(=O)NC2=O)cc1	Non-toxic
> 1	CN1C(=O)C(c2ccc(Cl)cc2)=C(c2ccc(S(N)(=O)=O)cc2)C1=O	Non-toxic
> 100	NS(=O)(=O)c1ccc(C2=C(c3ccc(Cl)cc3)C(=O)NC2=O)cc1	Non-toxic
> 100	COc1ccc(C2=C(c3ccc(S(N)(=O)=O)cc3)C(=O)NC2=O)cc1	Non-toxic
> 1	COc1ccc(C2=C(c3ccc(S(N)(=O)=O)cc3)C(=O)N(C)C2=O)cc1	Non-toxic
> 1	CN1C(=O)C(c2ccccc2)=C(c2ccc(S(N)(=O)=O)cc2)C1=O	Non-toxic
